IC50 and logIC50 data for 21 molecules are collected here from ChEMBL document CHEMBL1144713, “New selective inhibitors of steroid 11beta-hydroxylation in the adrenal cortex. Synthesis and structure-activity relationship of potent etomidate analogues” (J Med Chem, 2008).

Test [1] can be described thus: (§1) Displacement of [131I]IMTO from CYP450c 11 in Wistar rat adrenal membrane. The format is cell membranes. A digest of the protocol:
(§2)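 Crude membranes from whole adrenals of adult male Wistar rats, homogenized in 10 mM K2HPO4/10 mM HEPES pH 7.1 and washed; 0.06–0.1 mg original tissue per vial. Competitors at 0.1 nM–300 µM with 2 nM 131I-IMTO (carrier added) in buffer containing 150 mM NaCl, 23 °C, 20–30 min. Filtration, γ counting. Nonspecific binding with 10 µM ETO. IC50 and Hill coefficient from curve fit, mean ± SD.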

The species named for test [2] is Rattus norvegicus. The description is as §1. It counts as cell membranes. Summed up:
as §2

A short description of test [3]: Inhibition on cortisol secretion in human NCI-H295 cells after 48 hrs. It counts as functional, cell-based. Conditions: for IC50: Homo sapiens, NCI-H295, 48 h. A digest of the protocol: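 NCI-h295 adrenocortical cells grown in RPMI 1640 with insulin, transferrin, selenium and 5% FCS. Compounds at 10 nM–100 µM added to 1 million cells/mL for 48 h, in triplicate. Supernatant cortisol measured by RIA and expressed as percent of control, with control from six uninhibited determinations. IC50 derived from these percentages.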

Regarding `CCOC(=O)c1cncn1[C@H](C)c1ccccc1` [ETOMIDATE], the figures for the IC50 in test [1] and in test [3] were 1.08 nM and 4.57 nM, respectively. The logIC50 worked out at 0.033 in test [2] and 0.66 in test [3].

As to `CC(=O)c1cncn1[C@H](C)c1ccccc1`, the IC50 in test [1] amounted to 59.8 nM; in test [3] it was 59 nM. For the same molecule, the logIC50 in test [2] was 1.78; in test [3], 1.96.

With `CC(C)OC(=O)c1cncn1[C@H](C)c1ccccc1`, the IC50 in test [1] amounted to 1.42 nM.

For `CON(C)C(=O)c1cncn1[C@H](C)c1ccccc1`, the IC50 in test [1] is 14 nM; in test [3], 19.5 nM. Besides, the logIC50 in test [2] was determined as 1.18; in test [3], 1.45.

With `CNC(=O)c1cncn1[C@H](C)c1ccccc1`, the IC50 was 215 nM in test [1] and 135 nM in test [3]. In addition, the logIC50 in test [2] was found to be 2.33; in test [3], 2.21.

`CC[C@H](c1ccccc1)n1cncc1C(=O)OC`: in test [1], the IC50 worked out at 6.23 nM.

`COC(=O)c1cncn1[C@@H]1CCc2ccccc21` gave an IC50 in test [1] of 3.26 nM.

Turning to `C[C@H](c1ccccc1)n1cncc1C(=O)OCCF`, the IC50 is 2.89 nM in test [1] and 8.92 nM in test [3]. Moreover, the logIC50 in test [2] came to 0.46; in test [3], 1.11.

For the molecule `COC(=O)c1cncn1Cc1cccnc1`, in test [1], the IC50 is 870 nM.

`COC(=O)c1cncn1[C@H](C)c1ccc(C)cc1`: the IC50 in test [1] was 3.58 nM. This IC50 lies about 240-fold lower than the previous one.

Turning to `COC(=O)c1cncn1[C@H](C)c1cccc(I)c1`, the IC50 in test [1] worked out at 4.44 nM. This IC50 and that of the molecule before are within 1.5-fold of each other.

As to `COC(=O)c1cncn1[C@H](C)c1ccccc1`, the IC50 in test [1] was 3.69 nM; in test [3], 13.9 nM. The figures for the logIC50 in test [2] and in test [3] were 0.57 and 1.14, respectively.

For the molecule `COC(=O)c1cncn1[C@H](C)c1cccnc1`, the values for the IC50 in test [1] and in test [3] were 20.7 nM and 52.2 nM, respectively. The figures for the logIC50 in test [2] and in test [3] were 1.32 and 1.72, respectively.

Consider `COC(=O)c1cncn1[C@H](C)c1ccc(CO)cc1`, for which the IC50 in test [1] was found to be 3.29 nM.

Turning to `COC(=O)c1cncn1Cc1ccccc1`, the IC50 in test [1] worked out at 28.8 nM; in test [3] it was 32.1 nM. Besides, the logIC50 in test [2] was found to be 1.46; in test [3], 1.51.

Regarding `COC(=O)c1cncn1[C@H](C)c1ccc(I)cc1` [IODOMETOMIDATE I-123, R-], the half-maximal inhibitory concentration (IC50) in test [1] was 8.98 nM; in test [3], 6.95 nM. Further, the logIC50 turned out to be 0.954 in test [2] and 0.84 in test [3].

As to `CCOC(=O)c1cncn1[C@H](C)c1ccc(I)cc1`, the IC50 in test [1] worked out at 4.37 nM.

In test [1], `C[C@H](c1ccccc1)n1cncc1C(=O)O` gave an IC50 of 123000 nM. Compared with the last molecule, the IC50 is about 28000-fold higher.

In test [1], `COC(=O)c1cncn1[C@H](C)c1ccc(Br)cc1` had a concentration for half-maximal inhibition (IC50) of 8.95 nM.

As for `CCCOC(=O)c1cncn1[C@H](C)c1ccccc1`, the 50% inhibitory concentration (IC50) in test [1] turned out to be 2.89 nM.

Consider `COC(=O)c1cncn1[C@@H](C)c1ccccc1`, for which the figures for the IC50 in test [1] and in test [3] were 492 nM and 593 nM, respectively. For the same molecule, the logIC50 in test [2] turned out to be 2.69; in test [3], 2.77.
